Experimental data taken from ChEMBL document CHEMBL1144570, “C6-(N,N-butyl-methyl-heptanamide) derivatives of estrone and estradiol as inhibitors of type 1 17beta-hydroxysteroid dehydrogenase: Chemical synthesis and biological evaluation” (2007).
Calls of active or inactive are those of the source. The calls are words filed in the database; no cut-off is given here.

Legend:
[1] = biological target: T1, 17-beta-hydroxysteroid dehydrogenase type 1 (Homo sapiens) (UniProt P14061); test: Inhibition of 17beta-HSD1 over-expressed in intact HEK293 cells; format: cell-based
T1 sequence (whole entry): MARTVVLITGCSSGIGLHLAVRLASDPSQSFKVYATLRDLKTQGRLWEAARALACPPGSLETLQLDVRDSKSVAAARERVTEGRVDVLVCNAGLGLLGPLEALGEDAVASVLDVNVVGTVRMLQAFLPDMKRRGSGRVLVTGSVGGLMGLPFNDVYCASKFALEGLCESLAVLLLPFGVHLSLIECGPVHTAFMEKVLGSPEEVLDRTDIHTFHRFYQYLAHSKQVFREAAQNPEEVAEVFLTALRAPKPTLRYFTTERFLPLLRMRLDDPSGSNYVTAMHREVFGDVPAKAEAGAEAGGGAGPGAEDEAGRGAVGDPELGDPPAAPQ
Summary of the method: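 Transfected HEK-293 cells overexpressing type 1 17β-HSD, plated at 5000 cells/well, given ethanolic inhibitor solutions and incubated 24 h. [4-14C]-E1 (60 nM) then added for 15 min. Labelled E1 and E2 extracted from medium and quantified, giving percent inhibition of E1→E2 reduction at 10, 1 and 0.1 μM. Mean of five experiments in quadruplicate.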

[2] = biological target: T1, 17-beta-hydroxysteroid dehydrogenase type 1 (Homo sapiens); test: Inhibition of 17beta-HSD1 over-expressed in intact HEK293 cells at 10 uM; format: cell-based
Summary of the method: (§1)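 Transfected HEK-293 cells expressing type 1 17β-HSD were plated at 5000 cells/well. Inhibitors were added in ethanol and incubated 24 h. [4-14C]-E1 (60 nM) was then added for 15 min. Labelled E1 and E2 were extracted from the medium and quantified. Values are the mean of five experiments in quadruplicate, SD < ±8%.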

[3] = biological target: T1, 17-beta-hydroxysteroid dehydrogenase type 1 (Homo sapiens); test: Inhibition of 17beta-HSD1 over-expressed in homogenated HEK293 cells at 0.1 uM; format: cell-based
Summary of the method: (§2)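 Homogenate of HEK-293 cells overexpressing type 1 17β-HSD. Reductive conversion of E1 (100 nM) to E2 with NADH cofactor. Percent inhibition from one run in triplicate, SD < ±5%.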

[4] = biological target: T1, 17-beta-hydroxysteroid dehydrogenase type 1 (Homo sapiens); test: Inhibition of 17beta-HSD1 over-expressed in intact T47D cells at 0.1 uM; format: cell-based
Summary of the method: (§3)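 Intact T-47D cells, which express endogenous type 1 17β-HSD, were seeded at 3×10^4 cells/well in proliferation assay medium. After 48 h, [4-14C]-E1 (60 nM) and inhibitor in ethanol (0.5% v/v) were added in fresh medium for 24 h. Labelled E1 and E2 were extracted and quantified. Values are the mean of two experiments in triplicate, SD < ±5%.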

[5] = system: MCF7; test: Decrease in cell growth of estrogen-starved ER expressing MCF7 cells at 1 uM relative to control after 10 days; format: functional, cell-based; settings: Homo sapiens
Summary of the method: (§4)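 Cells were moved to medium with insulin (50 ng/mL) and 5% dextran-coated charcoal-treated FBS to remove estrogens, then seeded at 3000 cells/well. After 48 h, inhibitor dilutions in growth medium were added, with medium replaced every 2 days. Cells were grown 10 days in triplicate. Growth was read with the CellTiter 96 AQueous assay and expressed as % of control (100%).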

[6] = biological target: T1, 17-beta-hydroxysteroid dehydrogenase type 1 (Homo sapiens); test: Inhibition of 17beta-HSD1 overexpressed in homogenated HEK293 cells at 1 uM; format: cell-based; summary of the method: as §2
[7] = biological target: T2, Very-long-chain 3-oxoacyl-CoA reductase (Homo sapiens) (UniProt Q53GQ0); test: Inhibition of 17beta-HSD12 over-expressed in intact HEK293 cells at 10 uM; format: cell-based
T2 sequence (whole entry): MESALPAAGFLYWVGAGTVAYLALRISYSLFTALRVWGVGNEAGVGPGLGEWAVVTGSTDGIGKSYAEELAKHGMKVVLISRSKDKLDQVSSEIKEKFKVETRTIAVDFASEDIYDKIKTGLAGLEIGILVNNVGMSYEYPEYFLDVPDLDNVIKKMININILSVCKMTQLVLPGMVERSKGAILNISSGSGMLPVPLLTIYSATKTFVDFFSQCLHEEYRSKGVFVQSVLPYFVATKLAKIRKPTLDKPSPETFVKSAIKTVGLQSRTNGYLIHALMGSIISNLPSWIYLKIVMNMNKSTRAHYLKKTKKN
Summary of the method: (§5)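 Transfected HEK-293 cells expressing type 12 17β-HSD were plated at 1.5×10^5 cells/well. Inhibitor in ethanol plus [4-14C]-E1 (60 nM) were added in fresh medium for 24 h. E1 to E2 conversion was quantified after steroid extraction. Values are the mean of two experiments in triplicate, SD < ±5%.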

[8] = biological target: T1, 17-beta-hydroxysteroid dehydrogenase type 1 (Homo sapiens); test: Inhibition of 17beta-HSD1 over-expressed in intact HEK293 cells at 1 uM; format: cell-based; summary of the method: as §1
[9] = biological target: T1, 17-beta-hydroxysteroid dehydrogenase type 1 (Homo sapiens); test: Inhibition of 17beta-HSD1 over-expressed in intact T47D cells at 1 uM; format: cell-based; summary of the method: as §3
[10] = biological target: T1, 17-beta-hydroxysteroid dehydrogenase type 1 (Homo sapiens); test: Inhibition of 17beta-HSD1 over-expressed in intact T47D cells at 10 uM; format: cell-based; summary of the method: as §3
[11] = biological target: T3, 3-keto-steroid reductase/17-beta-hydroxysteroid dehydrogenase 7 (Homo sapiens) (UniProt P56937); test: Inhibition of 17beta-HSD7 over-expressed in intact HEK293 cells at 10 uM; format: cell-based
T3 sequence (whole entry): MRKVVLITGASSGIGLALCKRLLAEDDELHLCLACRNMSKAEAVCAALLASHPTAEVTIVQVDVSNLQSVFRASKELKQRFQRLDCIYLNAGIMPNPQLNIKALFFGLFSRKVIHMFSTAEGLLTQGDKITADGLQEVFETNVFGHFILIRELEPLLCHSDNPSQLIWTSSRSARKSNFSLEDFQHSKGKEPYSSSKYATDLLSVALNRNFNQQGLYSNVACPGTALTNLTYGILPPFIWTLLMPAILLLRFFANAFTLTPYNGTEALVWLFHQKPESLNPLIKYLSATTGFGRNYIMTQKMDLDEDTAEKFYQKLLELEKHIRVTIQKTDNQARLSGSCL
Summary of the method: (§6)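 Intact transfected HEK-293 cells expressing type 7 17β-HSD. Inhibition of reductive conversion of E1 (60 nM) to E2. One run in triplicate, SD < ±5%.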

[12] = biological target: T1, 17-beta-hydroxysteroid dehydrogenase type 1 (Homo sapiens); test: Inhibition of 17beta-HSD1 over-expressed in intact HEK293 cells at 0.1 uM; format: cell-based; summary of the method: as §1
[13] = biological target: T2, Very-long-chain 3-oxoacyl-CoA reductase (Homo sapiens); test: Inhibition of 17beta-HSD12 over-expressed in intact HEK293 cells at 1 uM; format: cell-based; summary of the method: as §5
[14] = biological target: T3, 3-keto-steroid reductase/17-beta-hydroxysteroid dehydrogenase 7 (Homo sapiens); test: Inhibition of 17beta-HSD7 over-expressed in intact HEK293 cells at 1 uM; format: cell-based; summary of the method: as §6
[15] = system: T47D; test: Decrease in cell growth of estrogen-starved ER expressing T47D cells after 10 days relative to control; format: functional, cell-based; settings: Homo sapiens; summary of the method: as §4
[16] = system: T47D; test: Increase in cell growth of estrogen-starved ER expressing T47D cells at 0.1 uM relative to control after 10 days; format: functional, Homo sapiens; summary of the method: as §4
[17] = system: T47D; test: Increase in cell growth of estrogen-starved ER expressing T47D cells at 1 uM relative to control after 10 days; format: functional, cell-based; settings: Homo sapiens; summary of the method: as §4
[18] = system: T47D; test: Increase in cell growth of estrogen-starved ER expressing T47D cells at 0.01 uM relative to control after 10 days; format: functional, Homo sapiens; summary of the method: as §4
[19] = system: MCF7; test: Increase in cell growth of estrogen-starved ER expressing MCF7 cells at 10 nM relative to control after 10 days; format: functional, Homo sapiens; summary of the method: as §4
[20] = system: T47D; test: Increase in cell growth of estrogen-starved ER expressing T47D cells at 10 nM relative to control after 10 days; format: functional, Homo sapiens; summary of the method: as §4
[21] = system: MCF7; test: Increase in cell growth of estrogen-starved ER expressing MCF7 cells at 1 uM relative to control after 10 days; format: functional, Homo sapiens; summary of the method: as §4
[22] = system: T47D; test: Effect on cell proliferation of estrogen-starved ER expressing T47D cells at 1 uM relative to control after 10 days; format: functional, cell-based; settings: Homo sapiens; summary of the method: as §4
[23] = system: MCF7; test: Increase in cell growth of estrogen-starved ER expressing MCF7 cells at 0.01 uM relative to control after 10 days; format: functional, Homo sapiens; summary of the method: as §4

| Compound | Activity [1] | inhibition [2] [%] | inhibition [3] [%] | inhibition [4] [%] | inhibition [6] [%] | inhibition [7] [%] | inhibition [8] [%] | inhibition [9] [%] | inhibition [10] [%] | inhibition [11] [%] | inhibition [12] [%] | inhibition [13] [%] | inhibition [14] [%] | also measured |
| --- | --- | --- | --- | --- | --- | --- | --- | --- | --- | --- | --- | --- | --- | --- |
| C[C@]12CC[C@H]3C(=CCc4cc(O)ccc43)[C@@H]1CC[C@@H]2O | inactive |  |  |  |  |  |  |  |  |  |  |  |  |  |
| CCCCN(C)C(=O)CCCCCC[C@@H]1C[C@@H]2[C@H](CC[C@]3(C)C(=O)CC[C@@H]23)c2ccc(O)cc21 |  | 31 | 12 | 19 | 23 | 40 | 20 | 57 | 92 | 31 | 8 | 0 | 7 | Activity [5]: Active |
| CCCCN(C)C(=O)CCCCCC[C@H]1C[C@@H]2[C@H](CC[C@]3(C)[C@@H](O)CC[C@@H]23)c2ccc(O)cc21 |  | 15 | 9 | 9 | 17 | 30 | 11 | 21 | 74 | 24 | 3 | 1 | 11 |  |
| CCCCN(C)C(=O)CCCCCC[C@@H]1C[C@@H]2[C@H](CC[C@]3(C)[C@@H](O)CC[C@@H]23)c2ccc(O)cc21 |  | 49 | 15 | 29 | 46 | 30 | 21 | 82 | 95 | 27 | 11 | 1 | 0 | Activity [15]: Active |
| CCCCN(C)C(=O)CCCCCC[C@H]1C[C@@H]2[C@H](CC[C@]3(C)C(=O)CC[C@@H]23)c2ccc(O)cc21 |  | 14 | 3 | 7 | 16 | 44 | 5 | 19 | 71 | 29 | 3 | 3 | 5 |  |
| CCCCN(C)C(=O)CCCCCS[C@@H]1C[C@@H]2[C@H](CC[C@]3(C)[C@@H](O)CC[C@@H]23)c2ccc(O)cc21 |  | 63 | 33 | 31 | 74 | 22 | 45 | 82 | 95 | 25 | 11 | 0 | 9 | Activity [16]: 2.3; Activity [17]: Active; Activity [18]: 2.3 |
| C[C@]12CC[C@@H]3c4ccc(O)cc4[C@H](O)C[C@H]3[C@@H]1CC[C@@H]2O | inactive |  |  |  |  |  |  |  |  |  |  |  |  |  |
| C[C@]12CC[C@@H]3c4ccc(O)cc4CC[C@H]3[C@@H]1CC[C@@H]2O [ESTRADIOL] |  |  |  |  |  |  |  |  |  |  |  |  |  | Activity [19]: 1.8; Activity [20]: 3 |
| C[C@]12CC[C@@H]3c4ccc(O)cc4C=C[C@H]3[C@@H]1CC[C@@H]2O | inactive |  |  |  |  |  |  |  |  |  |  |  |  |  |
| C[C@]12CC[C@@H]3c4ccc(O)cc4CC[C@H]3[C@@H]1CCC2=O |  | 83 | 19 | 36 | 59 | 0 | 38 | 85 | 93 | 0 | 8 | 0 | 0 |  |
| CCCCN(C)C(=O)CCCCCC[C@@H]1C[C@@H]2[C@H](CC[C@]3(C)[C@@H](O)CC[C@@H]23)c2cc(OC)c(O)cc21 |  | 28 |  | 11 |  | 22 | 15 | 32 | 81 | 17 | 13 | 0 | 0 | Activity [21]: 1.1; Activity [18]: 2.3; Activity [22]: inactive; Activity [23]: 1.7 |
| C[C@]12CC[C@@H]3c4ccc(O)cc4C(=O)C[C@H]3[C@@H]1CC[C@@H]2O | inactive |  |  |  |  |  |  |  |  |  |  |  |  |  |
